Assay results reported in ChEMBL document CHEMBL3763117, “Design, synthesis and biological evaluation of imidazo[2,1-b]thiazole and benzo[d]imidazo[2,1-b]thiazole derivatives as Mycobacterium tuberculosis pantothenate synthetase inhibitors” (Bioorg Med Chem, 2016).
≈ marks a conversion by molar mass, not a printed value. Calls of active or inactive are those of the source. No cut-off for these calls is given here.

Experiments:
[1] = molecular target: T1, Pantothenate synthetase (Mycobacterium tuberculosis, UniProt P9WIL5); test: Inhibition of Mycobacterium tuberculosis pantothenate synthetase using pantoic acid as substrate and beta-alanine as reactant assessed as NAD+ formation by spectrophotmetry in presence of NADH
T1 sequence (P9WIL5 whole entry): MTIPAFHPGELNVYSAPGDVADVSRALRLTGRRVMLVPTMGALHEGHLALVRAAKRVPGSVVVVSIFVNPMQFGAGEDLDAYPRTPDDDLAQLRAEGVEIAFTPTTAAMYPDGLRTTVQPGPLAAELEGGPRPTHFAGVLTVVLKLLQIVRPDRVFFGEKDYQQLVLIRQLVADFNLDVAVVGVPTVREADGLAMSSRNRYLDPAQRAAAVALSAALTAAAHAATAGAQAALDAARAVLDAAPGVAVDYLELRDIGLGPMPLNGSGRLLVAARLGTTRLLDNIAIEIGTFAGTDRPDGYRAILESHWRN
How it was run: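 Recombinant MTB PS (panC, Rv3602c) expressed in E. coli BL21(DE3). Coupled assay in 100 mM HEPES pH 7.8: 0.4 mM NADH, 5 mM pantoic acid, 5 mM β-alanine, 10 mM ATP, 10 mM MgCl2, 1 mM phosphoenolpyruvate, with myokinase, pyruvate kinase and lactate dehydrogenase. Compounds were tested from 25 µM downward. Reaction was started with PS; NADH depletion was read at 340 nm at 37 °C, background-corrected.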

[2] = test system: Mycobacterium tuberculosis; test: Antimycobacterial activity against Mycobacterium tuberculosis H37Rv ATCC 27294 after 7 days by microplate Alamar blue assay; format: functional; conditions: H37Rv ATCC 27294, 168 h
How it was run: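 MABA against M. tuberculosis H37Rv. Inoculum came from LJ medium, resuspended in 7H9-S (7H9, 0.1% casitone, 0.5% glycerol, OADC), adjusted to McFarland No. 1 and diluted 1:20. Two-fold dilutions spanned 50 to 0.78 µg/mL, in duplicate. Plates ran 7 days at 37 °C, then alamar blue was added overnight. MIC was the lowest concentration preventing the blue-to-pink change.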

[3] = Cytotoxicity against mouse RAW264.7 cells assessed as inhibition of cell viability at 50 uM after 72 hrs by MTT assay; format: cell-based; conditions: read-out: INH
How it was run: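 RAW 264.7 mouse macrophages were exposed to compound at 50 µM for 72 h. Viability was read as MTT conversion to formazan.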

[4] = test system: Mycobacterium tuberculosis; test: Antimycobacterial activity against nutrient starved Mycobacterium tuberculosis H37Rv assessed as reduction in bacterial load at 10 ug/ml incubated for 7 days measured after 28 days by microplate reader analysis; format: functional
How it was run: (§1)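 H37Rv grown in 7H9/OADC, pelleted, washed twice and resuspended in PBS. It was starved in sealed bottles at 37 °C for 6 weeks. Cultures were exposed to drug at 10 µg/ml for 7 days at 37 °C. Ten-fold dilutions to 10^-6 in 7H9/OADC were plated in triplicate and incubated 28 days at 37 °C without agitation. Wells with visible growth were scored and MPN calculated.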

[5] = test system: Mycobacterium marinum; test: Antimycobacterial activity against Mycobacterium marinum ATCC BAA-535 infected in Zebra fish model assessed as reduction in bacterial load at 5 mg/kg, po administered for 7 days measured after 14 days by MPN assay; format: functional
How it was run: (§2)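 Adult zebra fish infected with M. marinum ATCC BAA-535 (grown at 30 °C in Middlebrook 7H9 broth). Oral treatment began 7 days post infection and ran for 7 days. Fish were then sacrificed and homogenised in 7H9 broth. Homogenate was serially diluted to 10^-6, plated in 48-well plates and incubated at 30 °C. Bacterial count was by MPN.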

[6] = test system: Mycobacterium tuberculosis; test: Antimycobacterial activity against nutrient starved Mycobacterium tuberculosis H37Rv assessed as reduction in bacterial load for 7 days measured after 28 days by microplate reader analysis; format: functional; how it was run: as §1
[7] = test system: Mycobacterium marinum; test: Antimycobacterial activity against Mycobacterium marinum ATCC BAA-535 infected in Zebra fish model assessed as reduction in bacterial load at 10 mg/kg, po administered for 7 days measured after 14 days by MPN assay; format: functional; how it was run: as §2

Compound | IC50 [1] | MIC [2] | cytotoxicity at 72 h, 50 µM [3] | Activity [4] | Activity [5] | MIC [6] | Activity [7]
Cc1nc2sc3ccccc3n2c1C(=O)NNC(=O)c1ccccc1 | 1.1 µM | 35.7 µM (≈ 12.5 µg/mL) | 29.7% | – | – | – | –
Cc1nc2sccn2c1C(=O)Nc1ccc(Br)cc1 | 0.69 µM | 2.32 µM (≈ 0.78 µg/mL) | 32.3% | 2 deltalog10CFU/ml | – | – | –
Cc1nc2sccn2c1C(=O)NNC(=O)C1CCCCC1 | 5.38 µM | 20.4 µM (≈ 6.25 µg/mL) | 31.2% | – | – | – | –
COc1c(N2C[C@@H]3CCCN[C@@H]3C2)c(F)cc2c(=O)c(C(=O)O)cn(C3CC3)c12 [MOXIFLOXACIN] | – | – | – | – | 2.9 deltalog10CFU/ml | 0.78 µg/mL (≈ 1.94 µM) | –
Cc1nc2sc3ccccc3n2c1C(=O)Nc1ccc(Br)cc1 | 0.52 µM | 16.2 µM (≈ 6.25 µg/mL) | 20.9% | – | – | – | –
Cc1nc2sccn2c1C(=O)N/N=C/c1ccccc1 | 0.58 µM | 23.2 µM (≈ 6.6 µg/mL) | 23.1% | – | – | – | –
Cc1nc2sc3ccccc3n2c1C(=O)NCc1ccccc1 | 0.84 µM | 19.4 µM (≈ 6.25 µg/mL) | 6.62% | – | – | – | –
Cc1nc2sccn2c1C(=O)N/N=C/c1ccc(C(F)(F)F)cc1 | 0.67 µM | 17.7 µM (≈ 6.25 µg/mL) | 12.8% | – | – | – | –
Cc1nc2sc3ccccc3n2c1C(=O)NNC(=O)c1cccc2ccccc12 | 1.39 µM | 15.6 µM (≈ 6.25 µg/mL) | 32% | – | – | – | –
Cc1nc2sc3ccccc3n2c1C(=O)N/N=C/c1ccc(N(C)C)cc1 | 1.46 µM | 4.13 µM (≈ 1.56 µg/mL) | 12.1% | – | – | – | –
Cc1nc2sc3ccccc3n2c1C(=O)N/N=C/c1ccc(Br)cc1 | 1.02 µM | 15.1 µM (≈ 6.25 µg/mL) | 10.1% | – | – | – | –
Cc1nc2sc3ccccc3n2c1C(=O)NNC(=O)C1CCCCC1 | 2.91 µM | 17.5 µM (≈ 6.25 µg/mL) | 45.4% | – | – | – | –
Cc1nc2sc3ccccc3n2c1C(=O)NNC(=O)c1ccc(Oc2ccccc2)cc1 | 0.53 µM | 3.53 µM (≈ 1.56 µg/mL) | 10.4% | – | – | – | 1.5 deltalog10CFU/ml
CCOc1ccc(NC(=O)c2c(C)nc3sc4ccccc4n23)cc1 | 2.1 µM | 42 µM (≈ 14.7 µg/mL) | 52.7% | – | – | – | –
CC[C@@H](CO)NCCN[C@@H](CC)CO [ETHAMBUTOL] | > 25 µM | 7.64 µM (≈ 1.56 µg/mL) | – | – | – | – | –
Cc1nc2sc3ccccc3n2c1C(=O)N/N=C/c1ccc(C(F)(F)F)cc1 | 5.31 µM | 16.5 µM (≈ 6.65 µg/mL) | 16.1% | – | – | – | –
Cc1nc2sccn2c1C(=O)NCc1ccccc1 | 1.06 µM | 11.5 µM (≈ 3.13 µg/mL) | 12.7% | – | – | – | –
Cc1nc2sc3ccccc3n2c1C(=O)N/N=C/c1ccccc1 | 2.15 µM | 9.35 µM (≈ 3.13 µg/mL) | 34.6% | – | – | – | –

Compound | IC50 [1] | MIC [2] | cytotoxicity at 72 h, 50 µM [3] | Activity [4] | Activity [5] | MIC [6] | Activity [7]
Cc1nc2sccn2c1C(=O)N/N=C/c1ccc(Br)cc1 | 1.2 µM | 34.4 µM (≈ 12.5 µg/mL) | 22.2% | – | – | – | –
COc1cc(/C=N/NC(=O)c2c(C)nc3sc4ccccc4n23)cc(OC)c1OC | 2.07 µM | 29.4 µM (≈ 12.5 µg/mL) | 16.2% | – | – | – | –
Cc1nc2sccn2c1C(=O)NNC(=O)c1ccc(Oc2ccccc2)cc1 | 1.23 µM | 7.96 µM (≈ 3.12 µg/mL) | 2.98% | – | – | – | –
Cc1nc2sccn2c1C(=O)NC1CCCCC1 | 2 µM | 11.8 µM (≈ 3.12 µg/mL) | 32.1% | – | – | – | –
COc1cc(/C=N/NC(=O)c2c(C)nc3sccn23)cc(OC)c1OC | 5.61 µM | 33.4 µM (≈ 12.5 µg/mL) | 1.17% | – | – | – | –
Cc1ccc(C(=O)NNC(=O)c2c(C)nc3sccn23)cc1 | 4.99 µM | 5.96 µM (≈ 1.87 µg/mL) | 39.2% | 2.1 deltalog10CFU/ml | – | – | –
Cc1nc2sccn2c1C(=O)Nc1ccccc1 | 0.74 µM | 12.1 µM (≈ 3.12 µg/mL) | 14.1% | – | – | – | –
Cc1ccc(C(=O)NNC(=O)c2c(C)nc3sc4ccccc4n23)cc1 | 5.83 µM | 17.1 µM (≈ 6.25 µg/mL) | 53% | – | – | – | –
Cc1nc2sc3ccccc3n2c1C(=O)Nc1ccccc1 | 1.03 µM | 40.7 µM (≈ 12.5 µg/mL) | 33.2% | – | – | – | –
Cc1nc2sccn2c1C(=O)N/N=C/c1ccc(N(C)C)cc1 | 2.5 µM | 38.2 µM (≈ 12.5 µg/mL) | 6.75% | – | – | – | –
Cc1nc2sccn2c1C(=O)NNC(=O)c1cccc2ccccc12 | 0.64 µM | 17.8 µM (≈ 6.25 µg/mL) | 27.5% | – | – | – | –
CC1(C)S[C@@H]2[C@H](NC(=O)[C@H](N)c3ccc(O)cc3)C(=O)N2[C@H]1C(=O)O | – | – | – | – | – | – | inactive
NNC(=O)c1ccncc1 [ISONIAZID] | > 25 µM | 0.72 µM (≈ 0.0987 µg/mL) | – | 1.1 deltalog10CFU/ml | – | 0.05 µg/mL (≈ 0.365 µM) | 1.8 deltalog10CFU/ml
COc1ccc(NC(=O)c2c(C)nc3sccn23)cc1 | 5.83 µM | 20.7 µM (≈ 5.96 µg/mL) | 58.7% | – | – | – | –
Cc1nc2sccn2c1C(=O)NNC(=O)c1ccccc1 | 5.31 µM | 40.1 µM (≈ 12 µg/mL) | 10.3% | – | – | – | –
CO[C@H]1/C=C/O[C@@]2(C)Oc3c(C)c(O)c4c(O)c(c(/C=N/N5CCN(C)CC5)c(O)c4c3C2=O)NC(=O)/C(C)=C\C=C\[C@H](C)[C@H](O)[C@@H](C)[C@@H](O)[C@@H](C)[C@H](OC(C)=O)[C@@H]1C [RIFAMPIN] | – | – | – | 2.1 deltalog10CFU/ml | 1.9 deltalog10CFU/ml | 0.1 µg/mL (≈ 0.122 µM) | –
Cc1nc2sc3ccccc3n2c1C(=O)NC1CCCCC1 | 1.02 µM | 19.9 µM (≈ 6.25 µg/mL) | 13.4% | – | – | – | –
